In the library only some 3.1% were active in any assay of this set; here they are far more common.
RAM network inh – blocks the yeast RAM network; 1.8% of 190,000 active; S. cerevisiae dse1pr::URA3 reporter, 5-FOA growth OD615, 2 d; analog-sensitive cbk1-as2 kinase mutant strain; inhibition, % at 50 µM;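 active means inhibition above a set limit, 3 SD over mean compound inhibition, cut at about 8.4% in these data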;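 further: 0% = DMSO-only wells with no growth and 100% = 10 µM 1-NA-PP1 full growth; inhibition rescues growth on 5-FOA so higher OD means more RAM inhibition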
INS promoter inh – TRM-6 insulin promoter activity inhibition; TRM-6 cells, insulin promoter-eGFP reporter, imaging; reporter expression induced with tamoxifen; inhibition, % at 2 µM; 0.9% of 130,000 active; AID 1273;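 active means inhibition above the mean plus 3 SD, with well images judged a real hit on visual review, cut at about 60% in these data, passing the limit was not always enough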
Yeast lifespan up – extends the lifespan of yeast | S. cerevisiae growth with nicotinamide, OD615; deaD strain in restrictive glucose medium | inhibition of the nicotinamide effect, % at 10 µM | 0.68% of 130,000 active | AID 775;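 active means inhibition above a set limit, placed 3 SD over the median of all compounds, cut at about 26% in these data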;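 further: 0% = nicotinamide-treated wells and 100% = cells grown without nicotinamide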
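Test system: DeaD-strain S. cerevisiae / Buffer or medium: restrictive glucose medium / Also added: nicotinamide 1.5 mM / Doses: one concentration, 10 µM, DMSO 0.25% / Schedule: 48 h at 30 °C / Signal: OD615 measurement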
Insulin prom up – MIN6 insulin promoter up-regulation | AID 1625 | MIN6 insulin promoter-GFP reporter, high-content imaging; hits give high values | z-score at 5 µM | 0.3% of 190,000 active;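 active means z-score above 3 at 5 µM with at least 500 cells counted in the well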
BB579 growth dn – chemicals that inhibit yeast BB579 growth in restrictive medium (lifespan-shortening candidates). S. cerevisiae BB579 growth, OD615, 48 h. inhibition, % at 10 µM. 0.51% of 140,000 active;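 active means inhibition above a set limit, 3 SD over the mean compound inhibition, cut at about 44% in these data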
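Test system: DeaD yeast strain BB579 / Buffer or medium: restrictive glucose-based CSMM-D medium / Doses: single 10 µM dose / Schedule: 4 h cell preincubation, 48 h compound exposure, 30 °C humidified / Technique: culture absorbance at 615 nm / Controls: amphotericin B positive control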
RAM efflux-def – restores 5-FOA growth of efflux-deficient yeast; shares compounds with RAM network inh; S. cerevisiae efflux-deficient reporter strain, 5-FOA growth OD615, 2 days; max inhibition, %; 1,200 tested, under 10 active; call rule not given here;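 further: plate controls were vehicle for no effect and reference inhibitor for full effect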
Numbers without * were called inactive.

Cc1ccc(NC(=O)Cc2ccc(Cl)c(Cl)c2)cc1S(=O)(=O)N(C)C was read as RAM network inh 12*, INS promoter inh 8, Yeast lifespan up 6, Insulin prom up -0.21, BB579 growth dn -44 and RAM efflux-def 3.
CC(C)OC(=O)CC(=O)CSc1nc(-c2ccc(F)cc2)cc(-c2ccccc2)c1C#N was read as RAM network inh 14*, Yeast lifespan up 2, Insulin prom up 0.5, BB579 growth dn -10 and RAM efflux-def 5.
Screening CCN1C(=O)N(CC)C2C1N(CO)C(=O)N2CO (configuration not stated) returned RAM network inh 3, INS promoter inh 8 and Insulin prom up 0.03.
`O=C(O)c1cccnc1SCc1ccccc1` gave RAM network inh 1, Yeast lifespan up -6, Insulin prom up -0.67 and BB579 growth dn -18.
For S=C(c1ccc(-c2cc(Cl)ccc2Cl)o1)N1CCCCC1 the results were RAM network inh 12*, INS promoter inh 4, Yeast lifespan up -3, Insulin prom up -0.02, BB579 growth dn -47 and RAM efflux-def 1.
For O=C(NCCOc1ccccc1)c1cc(C(=O)NCCOc2ccccc2)cc([N+](=O)[O-])c1 the results were RAM network inh 14*, INS promoter inh 17, Yeast lifespan up 0, Insulin prom up -1.4, BB579 growth dn -67 and RAM efflux-def 3.
O=C(OCC(=O)N1CCCC1)c1ccc(NS(=O)(=O)c2cccs2)cc1O was read as RAM network inh 3 and Insulin prom up -0.08.
Screening CCCOc1cccc(C(=O)NC(=S)Nc2cccc(C(F)(F)F)c2)c1 returned RAM network inh 12*, INS promoter inh 11, Yeast lifespan up -9, Insulin prom up -0.24, BB579 growth dn -20 and RAM efflux-def 3.
For O=C(Nc1ccc(F)cc1)Nc1nnc(-c2ccco2)s1 the results were RAM network inh 7, INS promoter inh -18 and Insulin prom up 0.45.
Screening CCOC(=O)C1CN(S(=O)(=O)c2ccc(OC)cc2)c2cc(S(=O)(=O)CC)ccc2O1 (configuration not stated) returned RAM network inh 3, INS promoter inh -18, Yeast lifespan up -13 and BB579 growth dn -29.
Screening O=C(NCCCn1ccnc1)c1ccncc1 returned RAM network inh 1, INS promoter inh 11, Yeast lifespan up -20, Insulin prom up 1.5 and BB579 growth dn 19.
For O=C(O)CSc1c(-c2ccccc2)c2cc(Cl)ccc2[nH]c1=O the results were RAM network inh 8, Yeast lifespan up -1, Insulin prom up 0 and BB579 growth dn -26.
Screening O=C(CSc1ccc(Cl)cc1Cl)N1CCC(c2nc3ccccc3s2)CC1 returned RAM network inh 13*, INS promoter inh -34, Yeast lifespan up -12, BB579 growth dn -53 and RAM efflux-def 2.
`Cc1ccc(S(=O)(=O)N2CCC(=O)N(C(COCc3cccc(C(F)(F)F)c3)C(C)C)CC2)cc1` (configuration not stated) gave RAM network inh 13*, INS promoter inh -140, Yeast lifespan up 2, Insulin prom up 0.63, BB579 growth dn -23 and RAM efflux-def 2.
For COc1c(C(CC(C)C)OC(C)=O)ccc2c1C(=O)OCc1cc(C)cc(O)c1O2 (configuration not stated) the results were Insulin prom up -0.42.
COc1ccccc1OCC(=O)Nc1ccc(CSc2ccccc2)cc1C was read as RAM network inh 18*, INS promoter inh -4, Yeast lifespan up 0, Insulin prom up -0.64, BB579 growth dn -29 and RAM efflux-def 3.
Screening Cc1ccc(CSCCNC(=O)c2ccc(N(C)S(=O)(=O)c3ccccc3)cc2)cc1 returned RAM network inh 18*, INS promoter inh -38, Yeast lifespan up 6, Insulin prom up 0.86, BB579 growth dn -57 and RAM efflux-def 4.
`CCCCNC(=S)N(C)/N=C/c1ccc(OCc2ccc(C(=O)OC)cc2)c(OC)c1` gave RAM network inh 14*, INS promoter inh 32, Yeast lifespan up 0, Insulin prom up -0.44, BB579 growth dn -18 and RAM efflux-def 7.
Screening c1ccc(-n2cnc3cc(NCc4cccs4)ccc32)cc1 returned RAM network inh 0, INS promoter inh -11, Yeast lifespan up -20, Insulin prom up -0.23 and BB579 growth dn -22.

Source: PubChem BioAssay (several laboratories)
